Experiments:
[1] = target: T1, Voltage-gated L-type calcium channel (Rattus norvegicus, UniProt P22002+Q02485+P27732); assay: Inhibition of L-type calcium channel in endothelium-denuded Wistar rat aorta rings assessed as relaxation of 60 mM K+-induced contraction; conditions: for inhibition (INH): rat
[2] = target: T1, Voltage-gated L-type calcium channel; assay: Inhibition of L-type calcium channel in endothelium-denuded Wistar rat aorta rings assessed as relaxation of 30 mM K+-induced contraction
Outline: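 Endothelium-denuded rat aorta rings, isometric tension, equilibrated 60 min in PSS gassed with 95% O2/5% CO2 (pH 7.4). Contracted with 0.3 μM phenylephrine, or 30 or 60 mM K+ (KCl replacing NaCl).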

[3] = target: T1, Voltage-gated L-type calcium channel; assay: Inhibition of L-type calcium channel in endothelium-denuded Wistar rat aorta rings assessed as relaxation of phenylephrine-induced contraction; conditions: for inhibition (INH): rat
[4] = target: T1, Voltage-gated L-type calcium channel; assay: Inhibition of L-type calcium channel in endothelium-denuded Wistar rat aorta rings depolarized with 60 mM K+ solution assessed as relaxation of Ca2+-induced contraction
Outline: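 Endothelium-denuded rings stimulated with 60 mM K+ for 15 min, then washed 90 min in Ca2+-free PSS with 1 mM EGTA, and stores emptied with 0.3 μM phenylephrine. Depolarized in Ca2+-free 60 mM K+ PSS, then cumulative Ca2+ (0.03−3 mM). Test substance or vehicle present 30 min before and throughout.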

[5] = target: T1, Voltage-gated L-type calcium channel; assay: Inhibition of L-type calcium channel in endothelium-denuded Wistar rat aorta rings depolarized with 60 mM K+ solution assessed as relaxation of Ca2+-induced contraction at 12 and 40 uM in presence of 10 nM calcium channel agonist (S)-(-)Bay K 8644
Outline: (§1)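 Following the cumulative Ca2+ (0.03−3 mM) curve in endothelium-denuded rings depolarized with Ca2+-free 60 mM K+ PSS, with compound or vehicle present from 30 min beforehand, 10 nM (S)-(−)-Bay K 8644 was added after the last Ca2+ addition. Tone expressed as % of the response to 60 mM K+; mean ± SE, n = 4−17.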

[6] = target: T1, Voltage-gated L-type calcium channel; assay: Inhibition of L-type calcium channel in Wistar rat aorta rings assessed as relaxation of phenylephrine-induced contraction in Ca2+ free medium
Outline: (§2)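 Rings in Ca2+-free PSS with 1 mM EGTA for 15 min, then 30 min incubation with vehicle or alkaloid. Contraction to 10 μM phenylephrine reflects sarcoplasmic reticulum Ca2+ release; 3.5 mM Ca2+ is then re-added with phenylephrine still present to index Ca2+ influx. Washed 45 min and repeated at a higher concentration. Expressed as % of 0.3 μM phenylephrine contraction in PSS.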

[7] = target: T1, Voltage-gated L-type calcium channel; assay: Inhibition of L-type calcium channel in Wistar rat tail artery myocytes assessed as reduction in L-type Ba(2+) current at Vh of -50 mV; conditions: for inhibition (INH): rat
[8] = target: T1, Voltage-gated L-type calcium channel; assay: Inhibition of L-type calcium channel in endothelium-intact Wistar rat aorta rings assessed as relaxation of 0.3 uM phenylephrine-induced contraction
[9] = target: T1, Voltage-gated L-type calcium channel; assay: Inhibition of L-type calcium channel in endothelium-denuded Wistar rat aorta rings depolarized with 60 mM K+ solution assessed as relaxation of Ca2+-induced contraction at 43 and 128 uM in presence of 10 nM calcium channel agonist (S)-(-)Bay K 8644; outline: as §1
[10] = target: T1, Voltage-gated L-type calcium channel; assay: Inhibition of L-type calcium channel in Wistar rat aorta rings assessed as relaxation of phenylephrine-induced contraction in Ca2+ restored medium; outline: as §2

Row | SMILES | pIC50 [1] | inhibition (INH) [1] | pIC50 [2] | pIC50 [3] | inhibition (INH) [3] | inhibition (INH) [4] | inhibition (INH) [5] | inhibition (INH) [6] | IC50 [7] | inhibition (INH) [7] | pIC50 [8] | inhibition (INH) ([8]; rat) | inhibition (INH) [9] | inhibition (INH) [10]
1 | CSC(=O)N(C)CCc1c[nH]c2ccccc12 | 4.8 | Dose-dependent effect | 4.5 | 4.7 | Dose-dependent effect | Dose-dependent effect | Not Active | Not Active | 251 µM | Dose-dependent effect | 4.4 | – | – | –
2 | COc1ccc(CCN(C)CCCC(C#N)(c2ccc(OC)c(OC)c2)C(C)C)cc1OC (stereo not given) | – | Dose-dependent effect | – | – | Dose-dependent effect | – | – | – | – | Dose-dependent effect | – | Dose-dependent effect | – | –
3 | CSC(=O)NCCc1c[nH]c2ccccc12 | 4.1 | Dose-dependent effect | 3.9 | 4.3 | Dose-dependent effect | Dose-dependent effect | – | Not Active | – | – | 4.2 | – | Not Active | Active

From ChEMBL document CHEMBL3352538, “Vascular L-type Ca²⁺ channel blocking activity of sulfur-containing indole alkaloids from Glycosmis petelotii” (J Nat Prod, 2014)
